Test system: integrin αIIbβ3 TM complex
Type: binding, Human
Settings: ITC, 28 °C, same bicelles
How it was run: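 β3 TM peptide (10 μM in cell) titrated with αIIb TM peptide in 10 s injections until saturation. Medium: 43 mM DHPC, 17 mM POPC, 25 mM sodium phosphate, pH 7.4, with 9 mM free DHPC. Heats of dilution of both peptides were subtracted. ΔH° and mole-fraction K_XY were fitted with 1:1 stoichiometry fixed. Peptide amounts were set by UV absorbance.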

Substance: αIIb + β3: Human integrin αIIb(A958-P998) and β3(P685-F727) TM peptides incorporating β3(C687S), recombinantly produced; wild-type pair
- ΔG° (ΔG° = −RT ln KXY): -4.84 ± 0.01 kcal/mol
- TΔS° (ΔS° = (ΔH° − ΔG°)/T): -11.1 ± 0.1 kcal/mol

From article PMC11025564 (The journal of physical chemistry. B, 2018)
